Measured values reported in ChEMBL document CHEMBL1138254, “Stereoselective synthesis and cytotoxicity of a cancer chemopreventive naphthoquinone from Tabebuia avellanedae” (Bioorg Med Chem Lett, 2007).

What was measured:
PC-3 = experiment: Cytotoxicity against human PC3 cells assessed as cell viability by tryptan blue staining method; type: functional, cell-based
How it was run: (§1)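 Human cancer lines PC-3 (prostate), A549 (lung) and MCF-7 (breast) were treated with compound. Viability was assessed by Trypan blue staining, and EC50 is reported in µM.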

A549 = experiment: Cytotoxicity against human A549 cells assessed as cell viability by tryptan blue staining method; type: functional, cell-based; how it was run: as §1
MCF7 = experiment: Cytotoxicity against human MCF7 cells assessed as cell viability by tryptan blue staining method; type: functional, cell-based; how it was run: as §1
[1] = Cytotoxicity against human Fb cells assessed as cell viability by tryptan blue staining method; type: cell-based
How it was run: (§2)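 Human normal cell lines were treated with compound: Fb (skin), Hc (liver), MPC-5 (lung) and IE (colon). Viability was assessed by Trypan blue staining, and EC50 is reported in µM.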

[2] = Cytotoxicity against human Hc cells assessed as cell viability by tryptan blue staining method; type: cell-based; how it was run: as §2
[3] = Cytotoxicity against human MPC5 cells assessed as cell viability by tryptan blue staining method; type: cell-based; conditions: MPC-5; how it was run: as §2
[4] = Cytotoxicity against human IE cells assessed as cell viability by tryptan blue staining method; type: cell-based; how it was run: as §2
Human gammaherpesvirus 4 [5] = experiment: Inhibition of TPA-induced EBV-EA activation in Raji cells at 1000 mol ratio/TPA relative to control; type: functional
How it was run: (§3)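 TPA-induced EBV-EA activation in Raji cells, with TPA at 32 pmol and test agent at 1000, 500, 100 and 10 mol ratio/TPA. EA-positive cells are expressed relative to the positive control (TPA alone, 100%). An IC50 in µM is derived from the dose series. Curcumin served as the positive control substance.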

Human gammaherpesvirus 4 [6] = experiment: Inhibition of TPA-induced EBV-EA activation in Raji cells at 500 mol ratio/TPA relative to control; type: functional; how it was run: as §3
Human gammaherpesvirus 4 [7] = experiment: Inhibition of TPA-induced EBV-EA activation in Raji cells at 100 mol ratio/TPA relative to control; type: functional; how it was run: as §3
Human gammaherpesvirus 4 [8] = experiment: Inhibition of TPA-induced EBV-EA activation in Raji cells at 10 mol ratio/TPA relative to control; type: functional; how it was run: as §3
Human gammaherpesvirus 4 [9] = experiment: Inhibition of TPA-induced EBV-EA activation in Raji cells; type: functional, organism-based; conditions: human gammaherpesvirus 4, Raji; how it was run: as §3
Raji [10] = experiment: Cell viability in Raji cells at 1000 mol ratio/TPA by tryptan blue staining relative to control; type: functional, Homo sapiens
How it was run: (§4)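 Raji cells co-treated with test agent and 32 pmol TPA in the EBV-EA activation assay. Doses were 10, 100, 500 or 1000 mol ratio relative to TPA. Viability was scored by Trypan blue staining and given as percent of Raji cells viable.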

Raji [11] = experiment: Cell viability in Raji cells at 500 mol ratio/TPA by tryptan blue staining relative to control; type: functional, Homo sapiens; how it was run: as §4
Raji [12] = experiment: Cell viability in Raji cells at 100 mol ratio/TPA by tryptan blue staining relative to control; type: functional, Homo sapiens; how it was run: as §4
Raji [13] = experiment: Cell viability in Raji cells at 10 mol ratio/TPA by tryptan blue staining relative to control; type: functional, Homo sapiens; how it was run: as §4

`C[C@@H](O)c1cc2c(o1)C(=O)c1cccc(O)c1C2=O` showed an EC50 (PC-3) of 0.93 µM, an EC50 (A549) of 3 µM and an EC50 (MCF7) of 9.3 µM. The EC50 [1] was 39.7 µM, the EC50 [2] was 29.8 µM and the EC50 [3] was 65.9 µM. The EC50 [4] was 39.7 µM, the “EBV-EA positive cells %” value (Human gammaherpesvirus 4 [5]) was 0% and the “EBV-EA positive cells %” value (Human gammaherpesvirus 4 [6]) was 9.7%. For the same molecule, the “EBV-EA positive cells %” value (Human gammaherpesvirus 4 [7]) was 24.7%, the “EBV-EA positive cells %” value (Human gammaherpesvirus 4 [8]) was 59.4% and the IC50 (Human gammaherpesvirus 4 [9]) was 38.9 µM. The Activity (Raji [10]) was 70%, the Activity (Raji [11]) was greater than 80% and the Activity (Raji [12]) was greater than 80%. The Activity (Raji [13]) was greater than 80%.

For `CC(O)c1cc2c(o1)C(=O)c1cccc(O)c1C2=O` (centres undefined), the EC50 (PC-3) was 0.56 µM, the EC50 (A549) was 3.24 µM and the EC50 (MCF7) was 8.5 µM. It also gave an EC50 [1] of 45.4 µM, an EC50 [2] of 89.3 µM and an EC50 [3] of 89.3 µM. For the same molecule, the EC50 [4] was 158 µM, the “EBV-EA positive cells %” value (Human gammaherpesvirus 4 [5]) was 0% and the “EBV-EA positive cells %” value (Human gammaherpesvirus 4 [6]) was 6.2%. The “EBV-EA positive cells %” value (Human gammaherpesvirus 4 [7]) was 20.7%, the “EBV-EA positive cells %” value (Human gammaherpesvirus 4 [8]) was 52.9% and the IC50 (Human gammaherpesvirus 4 [9]) was 34.9 µM. For the same molecule, the Activity (Raji [10]) was 60%, the Activity (Raji [11]) was 70% and the Activity (Raji [12]) was greater than 80%. The Activity (Raji [13]) was greater than 80%.

In the case of `C[C@H](O)c1cc2c(o1)C(=O)c1cccc(O)c1C2=O`, the EC50 (PC-3) is reported as 0.14 µM, the EC50 (A549) is reported as 0.96 µM and the EC50 (MCF7) is reported as 3.5 µM. The EC50 [1] was 11.1 µM, the EC50 [2] was 11.1 µM and the EC50 [3] was 29.7 µM. For the same molecule, the EC50 [4] was 54.5 µM, the “EBV-EA positive cells %” value (Human gammaherpesvirus 4 [5]) was 0% and the “EBV-EA positive cells %” value (Human gammaherpesvirus 4 [6]) was 4.4%. For the same molecule, the “EBV-EA positive cells %” value (Human gammaherpesvirus 4 [7]) was 16.9%, the “EBV-EA positive cells %” value (Human gammaherpesvirus 4 [8]) was 50% and the IC50 (Human gammaherpesvirus 4 [9]) was 33.2 µM. It also gave an Activity (Raji [10]) of 60%, an Activity (Raji [11]) of 60% and an Activity (Raji [12]) greater than 80%. For the same molecule, the Activity (Raji [13]) was greater than 80%.

In the case of `COc1cc(/C=C/C(=O)CC(=O)/C=C/c2ccc(O)c(OC)c2)ccc1O` [CURCUMIN], the IC50 (Human gammaherpesvirus 4 [9]) is reported as 345 µM.

With `CC(C)=CCC1=C(O)C(=O)c2ccccc2C1=O` [LAPACHOL] the “EBV-EA positive cells %” value (Human gammaherpesvirus 4 [5]) was 8.9%, the “EBV-EA positive cells %” value (Human gammaherpesvirus 4 [6]) was 32.8% and the “EBV-EA positive cells %” value (Human gammaherpesvirus 4 [7]) was 65.2%. The “EBV-EA positive cells %” value (Human gammaherpesvirus 4 [8]) was 86.6%, the IC50 (Human gammaherpesvirus 4 [9]) was 311 µM and the Activity (Raji [10]) was 50%. It also gave an Activity (Raji [11]) of 60%, an Activity (Raji [12]) greater than 80% and an Activity (Raji [13]) greater than 80%.

With `CC1(C)CCC2=C(O1)c1ccccc1C(=O)C2=O` [LAPACHONE] the “EBV-EA positive cells %” value (Human gammaherpesvirus 4 [5]) was 4.7%, the “EBV-EA positive cells %” value (Human gammaherpesvirus 4 [6]) was 21.7% and the “EBV-EA positive cells %” value (Human gammaherpesvirus 4 [7]) was 50.4%. The “EBV-EA positive cells %” value (Human gammaherpesvirus 4 [8]) was 73.1%, the IC50 (Human gammaherpesvirus 4 [9]) was 210 µM and the Activity (Raji [10]) was 50%. For the same molecule, the Activity (Raji [11]) was greater than 80%, the Activity (Raji [12]) was greater than 80% and the Activity (Raji [13]) was greater than 80%.

In the case of `CO[C@@]12[C@H](COC(N)=O)C3=C(C(=O)C(C)=C(N)C3=O)N1C[C@@H]1N[C@@H]12` [MITOMYCIN], the EC50 (PC-3) is reported as 0.14 µM, the EC50 (A549) is reported as 0.43 µM and the EC50 (MCF7) is reported as 0.96 µM. For the same molecule, the EC50 [1] was 0.93 µM, the EC50 [2] was 1.46 µM and the EC50 [3] was 2.1 µM. For the same molecule, the EC50 [4] was 1.46 µM.
